Columns and labels:
[1] = molecular target: T1, Ectonucleotide pyrophosphatase/phosphodiesterase family member 1 (Homo sapiens, UniProt P22413); test: Inhibition of human recombinant NPP1 assessed as release of p-nitrophenol by microtitre plate spectrophotometry
T1 sequence (P22413 whole entry): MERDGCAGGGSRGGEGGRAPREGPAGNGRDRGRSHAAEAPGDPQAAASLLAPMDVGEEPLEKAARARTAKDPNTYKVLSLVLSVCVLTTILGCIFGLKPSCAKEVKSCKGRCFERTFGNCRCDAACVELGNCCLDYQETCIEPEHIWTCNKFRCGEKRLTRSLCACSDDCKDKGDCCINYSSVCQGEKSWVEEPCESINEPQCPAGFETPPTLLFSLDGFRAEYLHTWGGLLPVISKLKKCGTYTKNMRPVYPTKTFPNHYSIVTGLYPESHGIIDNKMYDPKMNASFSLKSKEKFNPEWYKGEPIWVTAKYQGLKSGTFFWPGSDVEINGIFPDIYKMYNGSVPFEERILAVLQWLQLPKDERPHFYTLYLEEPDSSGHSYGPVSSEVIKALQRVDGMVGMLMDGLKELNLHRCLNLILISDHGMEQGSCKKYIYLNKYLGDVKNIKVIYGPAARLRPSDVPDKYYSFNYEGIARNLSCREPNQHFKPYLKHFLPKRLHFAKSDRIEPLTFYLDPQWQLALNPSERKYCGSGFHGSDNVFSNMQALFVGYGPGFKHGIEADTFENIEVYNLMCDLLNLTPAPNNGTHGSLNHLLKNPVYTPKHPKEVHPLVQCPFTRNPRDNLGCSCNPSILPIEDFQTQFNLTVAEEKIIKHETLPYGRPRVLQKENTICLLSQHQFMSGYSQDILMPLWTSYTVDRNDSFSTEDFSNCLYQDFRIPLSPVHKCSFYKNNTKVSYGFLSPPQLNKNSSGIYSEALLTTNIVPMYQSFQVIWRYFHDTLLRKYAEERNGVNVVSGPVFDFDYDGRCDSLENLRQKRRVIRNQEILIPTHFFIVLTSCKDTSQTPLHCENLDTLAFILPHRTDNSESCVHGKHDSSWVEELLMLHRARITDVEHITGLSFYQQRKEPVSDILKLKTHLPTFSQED
In short: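 Soluble catalytic extracellular domain of human NPP1. Substrate p-nitrophenyl phenyl phosphonate in 20 mM Tris–HCl pH 8.0, 0.5 M NaCl, 1 mM CaCl2. p-Nitrophenol release read at 405 nm, 37 °C, microtitre plate. Triplicates; IC50 given with SEM of 3–5 experiments.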

[2] = Inhibition of snake venom NPP1 assessed as release of p-nitrophenol after 30 mins by microtitre plate spectrophotometry; parameters: species or system Naja naja
In short: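 Substrate: 0.33 mM bis-(p-nitrophenyl) phosphate. p-Nitrophenol release read at 410 nm, 37 °C, after 30 min incubation. Initial rates taken as OD/min change, run in triplicate. Cysteine and EDTA served as positive controls.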

[3] = Noncompetitive inhibition of snake venom NPP1 by Dixon plot analysis; parameters: species or system Naja naja
[4] = molecular target: T1, Ectonucleotide pyrophosphatase/phosphodiesterase family member 1; test: Noncompetitive inhibition of human recombinant NPP1 by Dixon plot analysis
In short: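 Same human NPP1 assay at fixed inhibitor concentrations. Dixon plots run at p-nitrophenyl phenyl phosphonate 0.4, 0.6, 0.8 and 1.0 mM, and Lineweaver–Burk plots from initial velocities. Secondary replots were slope versus 1/[S], and 1/Vmaxapp or slope versus inhibitor. Ki is the mean of five values from these plots; points are means of three experiments.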

[5] = Cytotoxicity against human neutrophils assessed as cell viability up to 200 ug/mL after 30 mins by WST1 assay; type: cell-based, Neutrophil
In short: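 Neutrophils isolated from heparinized venous blood of healthy volunteers (Ficoll sedimentation, ammonium chloride 0.83% RBC lysis), 1 × 10^7 cells/mL, exposed to compounds at 200–12.5 µg/mL (five concentrations) for 30 min. Then WST-1 0.25 mM, 3 h at 37 °C with shaking, absorbance 450 nm. Mean of five replicates; % viability relative to untreated control.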

Structure (SMILES) | IC50 [1] [µM] | IC50 ([2]; read-out: IC50) [µM] | Ki [3] [µM] | Ki [4] [µM] | IC50 [2] | viability at 0.5 h [5] [%]
S=c1[nH]nc(-c2ccncc2)s1 | 998 | 660 | 525 |  |  | 
S=c1[nH]nc(CCCc2n[nH]c(=S)o2)o1 | 467 | 429 | 450 | 150 |  | 
S=c1[nH]nc(Cc2n[nH]c(=S)o2)o1 | > 1000 | 850 | 500 |  |  | 
Oc1ccc(-c2nn(Cc3ccccc3)c(=S)s2)cc1 |  |  |  |  | Not Active | 
CC(C)(C)[Si](C)(C)Oc1ccc(-c2n[nH]c(=S)s2)cc1 | > 1000 | 66.5 | 100 |  |  | > 90
Oc1ccc(-c2n[nH]c(=S)o2)cc1 |  | 960 | 1150 |  |  | 
CCCCCCCCn1nc(-c2ccc(OCc3ccccc3)cc2)oc1=S |  | > 1000 |  |  |  | 
S=c1[nH]nc(-c2ccncc2)o1 |  | > 1000 |  |  |  | 
Oc1ccc(-c2n[nH]c(=S)s2)cc1 | 900 | 390 | 350 | 850 |  | 
CC(C)(C)[Si](C)(C)Oc1ccc(-c2n[nH]c(=S)o2)cc1 | 368 | 383 | 375 | 360 |  | > 90
S=c1sc(-c2ccc(OCc3ccccc3)cc2)nn1Cc1ccccc1 |  |  |  |  | Not Active | 
S=c1[nH]nc(-c2cccc(OCc3ccccc3)c2)o1 | 494 | > 1000 |  | 360 |  | 
CCCn1nc(-c2ccc(O)cc2)sc1=S |  |  |  |  | Not Active | 
CCCOc1ccc(-c2nn(CC)c(=S)s2)cc1 |  |  |  |  | Not Active | 
S=c1[nH]nc(-c2ccc(OCc3ccccc3)cc2)o1 | 628 | 900 | 1400 | 850 |  | 
S=c1[nH]nc(Cc2n[nH]c(=S)s2)s1 |  | 839 | 1050 |  |  | > 90
Oc1cccc(-c2n[nH]c(=S)o2)c1 |  | 1000 | 1050 |  |  | 
S=c1[nH]nc(C(c2ccccc2)c2ccccc2)s1 |  | > 1000 |  |  |  | 
